Measured values from ChEMBL document CHEMBL1821569, “Synthesis of novel 1,2,5-trisubstituted benzimidazoles as potential antitumor agents” (2011).

Key:
Type in all cases: functional
SR = assay: Antitumor activity against human SR cells after 48 hrs by SRB assay
Summary of the method: (§1)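 NCI 60-cell-line secondary screen. Continuous 48 h exposure at five concentration levels. Cell growth estimated by sulforhodamine B protein staining. GI50 taken as the concentration giving 50% reduction in net protein increase relative to untreated control cells over the incubation. TGI (total growth inhibition) and LC50 (50% cell kill) were also derived.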

NCI-H226 = assay: Antitumor activity against human NCI-H226 cells after 48 hrs by SRB assay; conditions: NCI-H226, 48 h
Summary of the method: (§2)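 NCI 60-cell-line secondary screen. Cells were exposed continuously to drug for 48 h at five concentration levels (100, 10, 1.0, 0.1 and 0.01). Growth was estimated by sulforhodamine B protein staining. GI50 is the concentration giving a 50% reduction in net protein increase versus untreated control cells over the incubation. TGI (total growth inhibition) and LC50 (50% cell kill) were also derived.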

UACC-62 = assay: Antitumor activity against human UACC62 cells after 48 hrs by SRB assay; conditions: UACC-62, 48 h; summary of the method: as §1
MDA-MB-468 = assay: Antitumor activity against human MDA-MB-468 cells after 48 hrs by SRB assay; conditions: MDA-MB-468, 48 h; summary of the method: as §2
HOP-62 = assay: Antitumor activity against human HOP62 cells after 48 hrs by SRB assay; conditions: HOP-62, 48 h; summary of the method: as §2
ACHN = assay: Antitumor activity against human ACHN cells after 48 hrs by SRB assay; summary of the method: as §2
M14 = assay: Antitumor activity against human M14 cells after 48 hrs by SRB assay; conditions: M14, 48 h; summary of the method: as §2
NCI-H460 = assay: Antitumor activity against human NCI-H460 cells after 48 hrs by SRB assay; conditions: NCI-H460, 48 h; summary of the method: as §2
DU-145 = assay: Antitumor activity against human DU145 cells after 48 hrs by SRB assay; conditions: DU-145, 48 h; summary of the method: as §2
OVCAR-8 = assay: Antitumor activity against human OVCAR8 cells after 48 hrs by SRB assay; conditions: OVCAR-8, 48 h; summary of the method: as §2
UO-31 = assay: Antitumor activity against human UO31 cells after 48 hrs by SRB assay; conditions: UO-31, 48 h; summary of the method: as §1
TK-10 = assay: Antitumor activity against human TK10 cells after 48 hrs by SRB assay; conditions: TK-10, 48 h; summary of the method: as §1
SK-MEL-28 = assay: Antitumor activity against human SK-MEL-28 cells after 48 hrs by SRB assay; conditions: SK-MEL-28, 48 h; summary of the method: as §2
SNB-19 = assay: Antitumor activity against human SNB19 cells after 48 hrs by SRB assay; conditions: SNB-19, 48 h; summary of the method: as §2
NCI/ADR-RES = assay: Antitumor activity against human NCI/ADR-RES cells after 48 hrs by SRB assay; summary of the method: as §2
OVCAR-5 = assay: Antitumor activity against human OVCAR5 cells after 48 hrs by SRB assay; conditions: OVCAR-5, 48 h; summary of the method: as §2
KM12 = assay: Antitumor activity against human KM12 cells after 48 hrs by SRB assay; conditions: KM12, 48 h; summary of the method: as §2
COLO 205 = assay: Antitumor activity against human COLO205 cells after 48 hrs by SRB assay; conditions: COLO 205, 48 h; summary of the method: as §2
MDA-MB-231 = assay: Antitumor activity against human MDA-MB-231 cells after 48 hrs by SRB assay; conditions: MDA-MB-231, 48 h; summary of the method: as §2
PC-3 = assay: Antitumor activity against human PC3 cells after 48 hrs by SRB assay; conditions: PC-3, 48 h; summary of the method: as §2
HT-29 = assay: Antitumor activity against human HT-29 cells after 48 hrs by SRB assay; conditions: HT-29, 48 h; summary of the method: as §2
SF-295 = assay: Antitumor activity against human SF295 cells after 48 hrs by SRB assay; conditions: SF-295, 48 h; summary of the method: as §2
[1] = Antitumor activity against human Hs 578T cells after 48 hrs by SRB assay; summary of the method: as §2
K562 = assay: Antitumor activity against human K562 cells after 48 hrs by SRB assay; conditions: K562, 48 h; summary of the method: as §2
786-0 = assay: Antitumor activity against human 786-0 cells after 48 hrs by SRB assay; conditions: 786-0, 48 h; summary of the method: as §2
HCC 2998 = assay: Antitumor activity against human HCC2998 cells after 48 hrs by SRB assay; conditions: HCC 2998, 48 h
Summary of the method: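 NCI 60-cell-line secondary screen: continuous drug exposure for 48 h at five concentration levels (100, 10, 1.0, 0.1 and 0.01). Cell growth was estimated by sulforhodamine B (SRB) protein staining. GI50 is the concentration giving a 50% reduction in net protein increase relative to untreated control cells during the incubation. TGI and LC50 were derived from the same data.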

Malme-3M = assay: Antitumor activity against human MALME-3M cells after 48 hrs by SRB assay; summary of the method: as §2
HCT-116 = assay: Antitumor activity against human HCT116 cells after 48 hrs by SRB assay; conditions: HCT-116, 48 h; summary of the method: as §2
A549 = assay: Antitumor activity against human A549 cells after 48 hrs by SRB assay; conditions: A549, 48 h; summary of the method: as §2
EKVX = assay: Antitumor activity against human EKVX cells after 48 hrs by SRB assay; summary of the method: as §2
[2] = read-out: LC50 (the source's name)

Work on `COC(=O)c1ccc2c(c1)nc(-c1ccc(Cl)cc1)n2-c1cc(C(C)(C)C)[nH]n1` yielded a GI50 (SR) of 3.23 µM, a TGI (SR) greater than 100 µM and a CC50 (SR; [2]) greater than 100 µM. For the same molecule, the GI50 (NCI-H226) was 4.09 µM, the LC50 (50% cell kill) (NCI-H226) was greater than 100 µM and the TGI (NCI-H226) was 44 µM. The GI50 (UACC-62) was 2.01 µM, the TGI (UACC-62) was 7.78 µM and the CC50 (UACC-62; [2]) was 0.463 µM. For the same molecule, the GI50 (MDA-MB-468) was 2.4 µM, the TGI (MDA-MB-468) was 7.98 µM and the CC50 (MDA-MB-468; [2]) was greater than 100 µM. It also gave a GI50 (HOP-62) of 3.41 µM, an LC50 (concentration giving 50% cell kill) (HOP-62) greater than 100 µM and a TGI (HOP-62) of 21 µM. It also gave a GI50 (ACHN) of 3 µM, a TGI (ACHN) of 9.34 µM and a CC50 (ACHN; [2]) greater than 100 µM. It also gave a GI50 (M14) of 2.9 µM, a TGI (M14) of 8.22 µM and a CC50 (M14; [2]) of 0.758 µM. The GI50 (NCI-H460) was 2.95 µM, the TGI (NCI-H460) was 8.81 µM and the CC50 (NCI-H460; [2]) was greater than 100 µM. For the same molecule, the GI50 (DU-145) was 3.7 µM, the TGI (DU-145) was 25.8 µM and the CC50 (DU-145; [2]) was greater than 100 µM. It also gave a GI50 (OVCAR-8) of 7.33 µM, a TGI (OVCAR-8) of 58.2 µM and a CC50 (OVCAR-8; [2]) greater than 100 µM. It also gave a GI50 (UO-31) of 3.35 µM, a TGI (UO-31) of 44.1 µM and a CC50 (UO-31; [2]) greater than 100 µM. It also gave a GI50 (TK-10) of 6.94 µM, a TGI (TK-10) greater than 100 µM and a CC50 (TK-10; [2]) greater than 100 µM. It also gave a GI50 (SK-MEL-28) of 3.38 µM, a TGI (SK-MEL-28) of 15.5 µM and a CC50 (SK-MEL-28; [2]) of 0.552 µM. For the same molecule, the GI50 (SNB-19) was 4.31 µM, the TGI (SNB-19) was greater than 100 µM and the CC50 (SNB-19; [2]) was greater than 100 µM. It also gave a GI50 (NCI/ADR-RES) of 2.72 µM, a TGI (NCI/ADR-RES) of 7.35 µM and a CC50 (NCI/ADR-RES; [2]) greater than 100 µM. For the same molecule, the GI50 (OVCAR-5) was 12.9 µM, the TGI (OVCAR-5) was 60.1 µM and the CC50 (OVCAR-5; [2]) was greater than 100 µM. For the same molecule, the GI50 (KM12) was 2.12 µM, the TGI (KM12) was 6.07 µM and the CC50 (KM12; [2]) was greater than 100 µM. For the same molecule, the GI50 (COLO 205) was 2.29 µM, the TGI (COLO 205) was 6.04 µM and the CC50 (COLO 205; [2]) was 0.463 µM. The GI50 (MDA-MB-231) was 4.62 µM, the TGI (MDA-MB-231) was 27 µM and the CC50 (MDA-MB-231; [2]) was greater than 100 µM. For the same molecule, the GI50 (PC-3) was 2.93 µM, the TGI (PC-3) was 15.7 µM and the CC50 (PC-3; [2]) was greater than 100 µM. It also gave a GI50 (HT-29) of 3.65 µM, an LC50 (50% cell kill) (HT-29) greater than 100 µM and a TGI (HT-29) of 15.4 µM. For the same molecule, the GI50 (SF-295) was 2.48 µM, the TGI (SF-295) was 8.98 µM and the CC50 (SF-295; [2]) was greater than 100 µM. The GI50 [1] was 1.72 µM, the TGI [1] was 7.86 µM and the CC50 [1, 2] was greater than 100 µM. It also gave a GI50 (K562) of 4.2 µM, a TGI (K562) greater than 100 µM and a CC50 (K562; [2]) greater than 100 µM. For the same molecule, the GI50 (786-0) was 3.62 µM, the TGI (786-0) was 32 µM and the CC50 (786-0; [2]) was greater than 100 µM. It also gave a GI50 (HCC 2998) of 3.9 µM, a TGI (HCC 2998) of 19.8 µM and a CC50 (HCC 2998; [2]) greater than 100 µM. The GI50 (Malme-3M) was 3.25 µM, the TGI (Malme-3M) was 15.6 µM and the CC50 (Malme-3M; [2]) was greater than 100 µM. For the same molecule, the GI50 (HCT-116) was 3.47 µM, the LC50 (HCT-116) was 0.563 µM and the TGI (HCT-116) was 12.3 µM. The GI50 (A549) was 4.03 µM, the TGI (A549) was 94.5 µM and the CC50 (A549; [2]) was greater than 100 µM. It also gave a GI50 (EKVX) of 3.06 µM, an LC50 (50% cell kill) (EKVX) greater than 100 µM and a TGI (EKVX) greater than 100 µM.
